Compounds with a hit are over-represented: about 5.2% of the library has one in this group of screens.
ZTA counter – blocks Epstein-Barr virus ZTA, an EBNA-1 counter-screen; inhibition, % at 11 µM; P03206; 320,000 compounds, 0.15% hits; ZTA-DNA binding, fluorescence polarization; AID 2234; in the data active means inhibition above about 33%
Target sequence (P03206 whole entry, looked up): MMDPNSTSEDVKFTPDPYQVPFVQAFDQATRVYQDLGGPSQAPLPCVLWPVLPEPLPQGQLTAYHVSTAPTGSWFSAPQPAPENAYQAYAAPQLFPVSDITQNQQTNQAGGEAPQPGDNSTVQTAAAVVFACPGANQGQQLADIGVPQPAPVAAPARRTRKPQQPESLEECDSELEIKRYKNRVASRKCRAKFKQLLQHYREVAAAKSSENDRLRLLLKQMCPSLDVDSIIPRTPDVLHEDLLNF
NS3 helicase inh – HCV NS3 helicase inhibition | NS3 helicase DNA unwinding, Cy5 molecular beacon fluorescence | 290,000 compounds, 0.56% hits | inhibition, % at 10.9 µM | AID 1800;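 active means inhibition above the mean of all tested compounds plus 3 SD, set per campaign, cut at about 35% in these data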;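 further: 0% = DMSO wells and 100% = thioflavine S control wells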
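assay system = NS3 helicase fragment of HCV | buffer or medium = MOPS pH 6.5, MgCl2, DTT, Tween20, BSA | timing = 60 min unwinding reaction at 25 °C after ATP addition | signal = Cy5 beacon fluorescence read at start and 1 h | read-out basis = % inhibition of unwinding | control set = low DMSO, high thioflavine S at 110 µM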
ALR inh – human ALR oxidase inhibition via reduced H2O2. AID 485317. P55789. 290,000 compounds, 3.8% hits. inhibition, % (test concentration not listed). purified ALR, DTT oxidation, H2O2 HRP-luminol luminescence;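 active means mean replicate inhibition above about 79%, with every replicate also reaching it, limit read from the data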
Target sequence (P55789 whole entry, looked up): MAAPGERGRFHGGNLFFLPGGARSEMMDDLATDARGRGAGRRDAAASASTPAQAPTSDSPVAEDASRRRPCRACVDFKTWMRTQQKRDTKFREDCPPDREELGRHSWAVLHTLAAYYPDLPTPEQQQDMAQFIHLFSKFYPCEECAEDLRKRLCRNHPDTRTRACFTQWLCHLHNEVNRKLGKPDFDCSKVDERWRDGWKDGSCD
EBNA-1 inh – blocks EBNA-1 binding to DNA; EBNA-1 DNA binding, fluorescence polarization; 300,000 compounds, 0.34% hits; AID 1950; inhibition, % at 14.8 µM; in the data active means inhibition above about 28%
PfM18AAP inh – PfM18AAP enzyme inhibition; recombinant PfM18AAP, H-Glu-NHMec fluorogenic cleavage; inhibition, % at 7.35 µM; 290,000 compounds, 1.2% hits; AID 1822;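 active means inhibition above the campaign mean inhibition over all tested compounds plus 3 SD, cut at about 28% in these data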;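 further: 0% = plate median of test compound wells and 100% = 2 mM ZnCl2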
core dimer inh – HCV core protein dimerization inhibition; TR-FRET GST/Flag-core106 dimerization, 1536-well; inhibition, % at 5 µM; 300,000 compounds, 0.33% hits; AID 1899;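 active means inhibition above the mean of all tested compounds plus 3 SD, set per screening campaign, cut at about 45% in these data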
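Assay system – GST-tagged and Flag-tagged HCV core protein residues 1-106 · Quantity – core106 proteins, GST 13.5 nM and Flag 17 nM · Benchmarks – unlabelled core106 and no-GST-core106 wells · Read-out basis – percent inhibition of core106 dimerization signal · Detection – time-resolved FRET, ex 340 nm, em 617 and 671 nm · Schedule – 4 h at 22.5 °C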
* marks the source's active call; other numbers are inactive results.

How did O=C(COc1cccc(C(F)(F)F)c1)N1CCN(c2ccccc2O)CC1 do in these assays?
ZTA counter: 22; NS3 helicase inh: -3; ALR inh: 98*; EBNA-1 inh: 1; PfM18AAP inh: 1; core dimer inh: 2

Results for COc1cc(OC)c(C2CC(=O)N3CN(c4ccccc4C)CSC3=C2C#N)cc1OC (stereo not given) ?
ZTA counter: 6; NS3 helicase inh: 14; ALR inh: -19; EBNA-1 inh: -4; PfM18AAP inh: 43*; core dimer inh: 13

How did COc1ccc(N2CSC3=C(C#N)C(c4cccc(OC)c4OC)CC(=O)N3C2)cc1 (stereo not given) do in these assays?
ZTA counter: 9; NS3 helicase inh: 21; ALR inh: 34; EBNA-1 inh: 5; PfM18AAP inh: 28*; core dimer inh: 6

What do the screens show for `Cc1cc(Cl)c2oc(C(=O)N3CCCCC3CCN3CCCC3=O)c(C)c2c1` (stereo not given)?
ZTA counter: 21; NS3 helicase inh: -4; ALR inh: 4; EBNA-1 inh: 1; PfM18AAP inh: -3; core dimer inh: 4

What do the screens show for `COc1cccc(-n2c(SCC(=O)Nc3nc4ccccc4s3)nc3ccccc3c2=O)c1`?
ZTA counter: 3; NS3 helicase inh: -12; EBNA-1 inh: 10; PfM18AAP inh: -2; core dimer inh: 13

What do the screens show for `CNc1nc(-c2ccc3c(c2)CCN3C(=O)CC(C)(C)C)c(C)s1`?
ZTA counter: -12; NS3 helicase inh: -5; ALR inh: 44; EBNA-1 inh: -11; PfM18AAP inh: 1; core dimer inh: 19

How did O=C(Nc1ccc2c(c1)nc1n2CCOC1)c1ccco1 do in these assays?
ZTA counter: -7; NS3 helicase inh: 1; EBNA-1 inh: 2; PfM18AAP inh: 2; core dimer inh: -3

Results for CCn1c(-c2ccc(N(C)C)cc2)nc2ccccc21 ?
ZTA counter: 16; NS3 helicase inh: -13; ALR inh: 99*; EBNA-1 inh: 8; PfM18AAP inh: -3; core dimer inh: -6

How did Clc1ccccc1-c1nnc(CNC2CC2)o1 do in these assays?
ZTA counter: -3; NS3 helicase inh: -4; ALR inh: -3; EBNA-1 inh: -7; PfM18AAP inh: -8; core dimer inh: -9

What do the screens show for `CC(CSc1nc2ccccc2s1)Cn1c(N2CCCC2)nc2c1c(=O)[nH]c(=O)n2C` (stereo not given)?
ZTA counter: 4; NS3 helicase inh: 7; ALR inh: 98*; EBNA-1 inh: -5; PfM18AAP inh: -2; core dimer inh: 13

What do the screens show for `CC(=O)c1cccc(NC(=O)COc2ccc3oc(=O)cc(C)c3c2)c1`?
ZTA counter: -5; NS3 helicase inh: -1; ALR inh: -24; EBNA-1 inh: -4; PfM18AAP inh: -6; core dimer inh: 3

How did C/C(=N\Nc1ccccc1)c1c(O)cc(C)oc1=O do in these assays?
ZTA counter: 14; NS3 helicase inh: -5; ALR inh: 99*; EBNA-1 inh: -3; PfM18AAP inh: 7; core dimer inh: -4

What do the screens show for `COc1ccc(C(=O)NNC(=S)NC(=O)c2cccc([N+](=O)[O-])c2)cc1`?
ZTA counter: 5; ALR inh: 98*; EBNA-1 inh: -12; core dimer inh: 0

What do the screens show for `COc1ccc(CNc2nc(-c3cccnc3)nn2C(=O)C(C)C)cc1`?
NS3 helicase inh: 7; PfM18AAP inh: -1

Results for CCOC(=O)c1c(C)[nH]c(C)c1C(=O)COC(=O)c1cc2ccccc2cc1O ?
ZTA counter: 7; NS3 helicase inh: -10; ALR inh: -2; EBNA-1 inh: 4; PfM18AAP inh: 53*; core dimer inh: -1

How did Cc1cccc(NS(=O)(=O)c2nnc(NC(=O)C3CCCCC3)s2)c1 do in these assays?
ZTA counter: -7; NS3 helicase inh: 2; ALR inh: 6; EBNA-1 inh: -9; PfM18AAP inh: 2; core dimer inh: 0

How did COc1ccc2c(C)cc(SCC(=O)c3ccc4c(c3)OCO4)nc2c1 do in these assays?
ZTA counter: -6; NS3 helicase inh: 11; ALR inh: 99*; EBNA-1 inh: 15; PfM18AAP inh: 11; core dimer inh: -2

How did N#C/C(=C\c1cccnc1)C(=O)Nc1ccc(C(=O)O)cc1 do in these assays?
ZTA counter: -1; NS3 helicase inh: -8; ALR inh: 54; EBNA-1 inh: 3; PfM18AAP inh: 0; core dimer inh: 3

Results for O=c1c2ccccc2sn1-c1cc(S(=O)(=O)N2CCOCC2)ccc1N1CCOCC1 ?
ZTA counter: 0; NS3 helicase inh: 3; ALR inh: 33; EBNA-1 inh: 3; PfM18AAP inh: 31*; core dimer inh: 2

What do the screens show for `O=C(CCn1c(=S)oc2ccccc21)N1CCN(c2ccc(F)cc2)CC1`?
ZTA counter: -4; NS3 helicase inh: -4; ALR inh: 33; EBNA-1 inh: -6; PfM18AAP inh: 1; core dimer inh: -2

Results for CN1CCN(CCCNC(=O)c2cn(C)c3ccc(S(=O)(=O)N(C)C)cc3c2=O)CC1 ?
ZTA counter: 5; NS3 helicase inh: 0; ALR inh: -2; EBNA-1 inh: -8; PfM18AAP inh: 4; core dimer inh: -3

How did Cc1ccc(S(=O)(=O)NCCn2nc(C)nc2C)cc1 do in these assays?
ZTA counter: -9; NS3 helicase inh: 1; ALR inh: -1; EBNA-1 inh: 3; PfM18AAP inh: -2; core dimer inh: -6

What do the screens show for `COc1cccc(N2CCN(C(=O)c3ccc(CS(=O)Cc4ccccc4Cl)o3)CC2)c1` (stereo not given)?
ZTA counter: 2; NS3 helicase inh: -17; ALR inh: 52; EBNA-1 inh: -10; PfM18AAP inh: -7; core dimer inh: 1

How did N#CCC(=O)Nc1ccc(C(=O)OCC(=O)NC(=O)Cc2ccccc2)cc1 do in these assays?
ZTA counter: -18; ALR inh: 99*; EBNA-1 inh: -8; core dimer inh: -2

What do the screens show for `CCn1c2ccccc2c2cc(NC(=O)CSc3nnc(-c4cccc(OC)c4)n3N)ccc21`?
ZTA counter: 10; NS3 helicase inh: -14; ALR inh: 3; EBNA-1 inh: 2; PfM18AAP inh: -9; core dimer inh: 4

What do the screens show for `COc1ccc(N/N=C(\C#N)C(=N)N2CCCCC2)cc1`?
ZTA counter: -12; NS3 helicase inh: -4; ALR inh: 99*; EBNA-1 inh: 6; PfM18AAP inh: 7; core dimer inh: -3

Results for COc1ccc(/C(N)=N/OC(=O)CSc2ccc(C)cc2)cc1OC ?
ZTA counter: 4; NS3 helicase inh: 1; ALR inh: -4; EBNA-1 inh: -4; PfM18AAP inh: -2; core dimer inh: -3

Results for COc1ccccc1N1CCN(C2CCCN(C(=O)CCc3c(C)noc3C)C2)CC1 (stereo not given) ?
ZTA counter: -8; NS3 helicase inh: 2; ALR inh: 94*; EBNA-1 inh: 4; PfM18AAP inh: -4; core dimer inh: -2
